Assay results as given in ChEMBL document CHEMBL4266010, “Synthesis, Biological Evaluation of Fluorescent 23-Hydroxybetulinic Acid Probes, and Their Cellular Localization Studies” (ACS Med Chem Lett, 2018).
Activity calls are given as the source filed them. The rule behind the calls is not given here.

How the values were obtained:
B16-F10 [1] = assay: Antiproliferative activity against mouse B16F10 cells after 72 hrs by MTT assay; type: functional, cell-based; settings: B16-F10, 72 h
In short: (§1)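 MTT assay on B16F10 mouse skin melanoma, MCF-7 human breast cancer and Helf human embryonic lung fibroblast cells. Doxorubicin served as reference. Values are mean ± SD of three independent experiments.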

MCF7 = assay: Antiproliferative activity against human MCF7 cells after 72 hrs by MTT assay; type: functional, cell-based; settings: MCF7, 72 h; in short: as §1
[2] = Antiproliferative activity against HELF after 72 hrs by MTT assay; design: species or system Homo sapiens; in short: as §1
[3] = Drug uptake in mouse B16F10 cells after 15 mins by fluorescence microscopic method; type: ADME, cell-based; settings: b16-f10, 0.25 h
In short: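 Live B16F10 cells incubated with the coumarin-labelled probe (10 μM among several concentrations) over a time course. Intracellular fluorescence imaged by fluorescence microscopy. Probe excitation/emission maxima 415/475 nm.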

[4] = Drug uptake in mouse B16F10 cells at 10 uM up to 240 mins mins by flow cytometry; type: ADME, cell-based; settings: b16-f10, 4 h
In short: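 Live B16F10 cells incubated with 10 μM coumarin probe over a time course (0–120 min and beyond). Intracellular fluorescence intensity quantified by flow cytometry.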

[5] = Drug uptake in mouse B16F10 cell mitochondria at 4 uM after 1 hr by MitoTracker dye based confocal laser scanning microscopic method; type: ADME; settings: b16-f10, 1 h
In short: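 Live B16F10 cells incubated 1 h with the coumarin probe at 4 μM together with MitoTracker. Imaged by confocal laser scanning microscopy with probe excitation at 415 nm (green) and MitoTracker […] at 579 nm (red). Colocalization read from overlay of the two channels.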

[6] = Drug uptake in mouse B16F10 cell nucleus at 4 uM after 1 hr by DAPI staining based confocal laser scanning microscopic method; type: ADME, subcellular; settings: b16-f10, 1 h
[7] = Drug uptake in mouse B16F10 cell lysosomes at 4 uM after 1 hr by LysoTracker staining based confocal laser scanning microscopic method; type: ADME, subcellular, Lysosome; settings: b16-f10, 1 h
In short: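 Live B16F10 cells co-stained with the coumarin probe at 4 μM and LysoTracker Red, with DAPI nuclear counterstain. Imaged by confocal microscopy, probe visualized as green and lysosomes as red.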

B16-F10 [8] = assay: Induction of mitochondrial membrane potential loss in mouse B16F10 cells at 1.5 to 6 uM after 48 hrs by JC-1 dye based flow cytometry; type: functional, cell-based
In short: (§2)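 B16F10 cells incubated 48 h with parent acid (0, 7.5, 15, 30 μM) or probe (0, 1.5, 3.0, 6.0 μM), then stained with JC-1. Percentage of cells with collapsed mitochondrial membrane potential determined by flow cytometry.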

B16-F10 [9] = assay: Induction of apoptosis in mouse B16F10 cells assessed as increase in Bax protein expression at 1.5 to 6 uM after 48 hrs by Western blot analysis; type: functional, cell-based
In short: (§3)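 B16F10 cells treated with parent acid (0, 7.5, 15, 30 μM) or probe (0, 1.5, 3.0, 6.0 μM). Bax, Bcl-2, cytochrome c, caspase 3 and caspase 9 detected by Western blot with GAPDH loading control. Band density normalized to GAPDH as relative expression. Values are mean ± SD of three independent experiments; P values for control vs treated.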

B16-F10 [10] = assay: Induction of apoptosis in mouse B16F10 cells assessed as increase in cytochrome-c protein expression at 1.5 to 6 uM after 48 hrs by Western blot analysis; type: functional, cell-based; in short: as §3
B16-F10 [11] = assay: Induction of apoptosis in mouse B16F10 cells assessed as increase in caspase-3 protein expression at 1.5 to 6 uM after 48 hrs by Western blot analysis; type: functional, cell-based; in short: as §3
B16-F10 [12] = assay: Induction of apoptosis in mouse B16F10 cells assessed as increase in caspase-9 protein expression at 1.5 to 6 uM after 48 hrs by Western blot analysis; type: functional, cell-based; in short: as §3
B16-F10 [13] = assay: Induction of apoptosis in mouse B16F10 cells assessed as decrease in Bcl2 protein expression at 1.5 to 6 uM after 48 hrs by Western blot analysis; type: functional, cell-based; in short: as §3
B16-F10 [14] = assay: Induction of mitochondrial membrane potential loss in mouse B16F10 cells at 7.5 uM after 48 hrs by JC-1 dye based flow cytometry (reference value: 1.79%); type: functional; in short: as §2
B16-F10 [15] = assay: Induction of mitochondrial membrane potential loss in mouse B16F10 cells at 15 uM after 48 hrs by JC-1 dye based flow cytometry (reference value: 1.79%); type: functional; in short: as §2
B16-F10 [16] = assay: Induction of mitochondrial membrane potential loss in mouse B16F10 cells at 30 uM after 48 hrs by JC-1 dye based flow cytometry (reference value: 1.79%); type: functional; in short: as §2
B16-F10 [17] = assay: Induction of apoptosis in mouse B16F10 cells assessed as increase in Bax protein expression at 7.5 to 30 uM after 48 hrs by Western blot analysis; type: functional, cell-based; in short: as §3
B16-F10 [18] = assay: Induction of apoptosis in mouse B16F10 cells assessed as increase in cytochrome-c protein expression at 7.5 to 30 uM after 48 hrs by Western blot analysis; type: functional, cell-based; in short: as §3
B16-F10 [19] = assay: Induction of apoptosis in mouse B16F10 cells assessed as increase in caspase-3 protein expression at 7.5 to 30 uM after 48 hrs by Western blot analysis; type: functional, cell-based; in short: as §3
B16-F10 [20] = assay: Induction of apoptosis in mouse B16F10 cells assessed as increase in caspase-9 protein expression at 7.5 to 30 uM after 48 hrs by Western blot analysis; type: functional, cell-based; in short: as §3
B16-F10 [21] = assay: Induction of apoptosis in mouse B16F10 cells assessed as decrease in Bcl2 protein expression at 7.5 to 30 uM after 48 hrs by Western blot analysis; type: functional, cell-based; in short: as §3
[22] = Drug uptake in mouse B16F10 cells up to 50 uM after 1 hr by fluorescence microscopic method; type: ADME, cell-based; settings: b16-f10, 1 h
In short: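 Live B16F10 cells stained 1 h with the unconjugated coumarin dye at up to 50 μM as control. Intracellular fluorescence examined by microscopy.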

| SMILES | IC50 (B16-F10 [1]) | IC50 (MCF7) | IC50 [2] | further results |
| --- | --- | --- | --- | --- |
| C=C(C)[C@@H]1CC[C@]2(C(=O)O)CC[C@]3(C)[C@H](CC[C@@H]4[C@@]5(C)CC[C@H](O)[C@@](C)(COC(=O)CCC(=O)OCCOC(=O)c6cc7ccc(N(CC)CC)cc7oc6=O)[C@@H]5CC[C@]43C)[C@@H]12 | 11.8 µM | 19.7 µM | 23.8 µM | – |
| COc1cccc2c1C(=O)c1c(O)c3c(c(O)c1C2=O)C[C@@](O)(C(=O)CO)C[C@@H]3O[C@H]1C[C@H](N)[C@H](O)[C@H](C)O1 [DOXORUBICIN] | 0.19 µM | 0.15 µM | 0.21 µM | – |
| C=C(C)[C@@H]1CC[C@]2(C(=O)O)CC[C@]3(C)[C@H](CC[C@@H]4[C@@]5(C)CC[C@H](O)[C@@](C)(COC(=O)CCC(=O)NCCNC(=O)c6cc7ccc(N(CC)CC)cc7oc6=O)[C@@H]5CC[C@]43C)[C@@H]12 | 4.07 µM | 6.26 µM | 11.7 µM | Drug uptake [3]: Dose-dependent effect; Drug uptake [4]: Active; Drug uptake [5]: Active; Drug uptake [6]: Not Active; Drug uptake [7]: Not Active; Activity (B16-F10 [8]): Active; Activity (B16-F10 [9]): Active; Activity (B16-F10 [10]): Active; Activity (B16-F10 [11]): Active; Activity (B16-F10 [12]): Active; Activity (B16-F10 [13]): Active |
| C=C(C)[C@@H]1CC[C@]2(C(=O)O)CC[C@]3(C)[C@H](CC[C@@H]4[C@@]5(C)CC[C@H](O)[C@@](C)(COC(=O)COCCOCCNC(=O)c6cc7ccc(N(CC)CC)cc7oc6=O)[C@@H]5CC[C@]43C)[C@@H]12 | 5.25 µM | 8.16 µM | 10.8 µM | – |
| C=C(C)[C@@H]1CC[C@]2(C(=O)O)CC[C@]3(C)[C@H](CC[C@@H]4[C@@]5(C)CC[C@H](O)[C@@](C)(COC(=O)CCC(=O)OCCNC(=O)c6cc7ccc(N(CC)CC)cc7oc6=O)[C@@H]5CC[C@]43C)[C@@H]12 | 10.5 µM | 18.1 µM | 25.1 µM | – |
| C=C(C)[C@@H]1CC[C@]2(C(=O)O)CC[C@]3(C)[C@H](CC[C@@H]4[C@@]5(C)CC[C@H](O)[C@@](C)(CO)[C@@H]5CC[C@]43C)[C@@H]12 | 24.5 µM | 20.8 µM | 31.5 µM | Activity (B16-F10 [14]): 10.57%; Activity (B16-F10 [15]): 22.85%; Activity (B16-F10 [16]): 42.87%; Activity (B16-F10 [17]): Active; Activity (B16-F10 [18]): Active; Activity (B16-F10 [19]): Active; Activity (B16-F10 [20]): Active; Activity (B16-F10 [21]): Active |
| C=C(C)[C@@H]1CC[C@]2(C(=O)O)CC[C@]3(C)[C@H](CC[C@@H]4[C@@]5(C)CC[C@H](O)[C@@](C)(COC(=O)CCC(=O)NCCOC(=O)c6cc7ccc(N(CC)CC)cc7oc6=O)[C@@H]5CC[C@]43C)[C@@H]12 | 11.5 µM | 19.9 µM | 24 µM | – |
| C=C(C)[C@@H]1CC[C@]2(C(=O)O)CC[C@]3(C)[C@H](CC[C@@H]4[C@@]5(C)CC[C@H](O)[C@@](C)(COC(=O)CCC(=O)OCCOCCOCCOC(=O)c6cc7ccc(N(CC)CC)cc7oc6=O)[C@@H]5CC[C@]43C)[C@@H]12 | 30 µM | 24.2 µM | 19.4 µM | – |
| C=C(C)[C@@H]1CC[C@]2(C(=O)O)CC[C@]3(C)[C@H](CC[C@@H]4[C@@]5(C)CC[C@H](O)[C@@](C)(COC(=O)CCCCCNC(=O)c6cc7ccc(N(CC)CC)cc7oc6=O)[C@@H]5CC[C@]43C)[C@@H]12 | 12.3 µM | 37.8 µM | 79.7 µM | – |
| CCN(CC)c1ccc2cc(C(=O)NCCNC(=O)CCC(=O)O)c(=O)oc2c1 | > 100 µM | – | – | Drug uptake [22]: Not Active |
| C=C(C)[C@@H]1CC[C@]2(C(=O)O)CC[C@]3(C)[C@H](CC[C@@H]4[C@@]5(C)CC[C@H](O)[C@@](C)(COC(=O)CCC(=O)OCCOCCOC(=O)c6cc7ccc(N(CC)CC)cc7oc6=O)[C@@H]5CC[C@]43C)[C@@H]12 | 35.5 µM | 30.5 µM | 21.4 µM | – |
| C=C(C)[C@@H]1CC[C@]2(C(=O)O)CC[C@]3(C)[C@H](CC[C@@H]4[C@@]5(C)CC[C@H](O)[C@@](C)(COC(=O)CCCNC(=O)c6cc7ccc(N(CC)CC)cc7oc6=O)[C@@H]5CC[C@]43C)[C@@H]12 | 11.3 µM | 18.1 µM | 27.8 µM | – |
| C=C(C)[C@@H]1CC[C@]2(C(=O)O)CC[C@]3(C)[C@H](CC[C@@H]4[C@@]5(C)CC[C@H](O)[C@@](C)(COC(=O)CCC(=O)NCCCCNC(=O)c6cc7ccc(N(CC)CC)cc7oc6=O)[C@@H]5CC[C@]43C)[C@@H]12 | 7.77 µM | 9.7 µM | 17.6 µM | – |
